Yeast growth inh: chemicals that inhibit yeast BB579 growth in restrictive medium (lifespan-shortening candidates) | AID 804 | actives 0.51% (n = 140,000) | S. cerevisiae BB579 growth, OD615, 48 h | inhibition, % at 10 µM;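 active = inhibition above a set limit, 3 SD over the mean compound inhibition, cut at about 44% in these data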
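Test system: S. cerevisiae DeaD strain BB579 yeast; Medium: restrictive CSMM-D medium; Compound: one dose, 10 µM compound with 0.25% DMSO; Incubation: 4 h cell preincubation, 48 h compound exposure, 30 °C humidified; Signal: OD at 615 nm; Benchmarks: amphotericin B at 10 µg/mL as positive control.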
Yeast lifespan up: extends the lifespan of yeast; inhibition of the nicotinamide effect, % at 10 µM; AID 775; S. cerevisiae growth with nicotinamide, OD615; deaD strain in restrictive glucose medium; actives 0.68% (n = 130,000);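 active = inhibition above a set limit, placed 3 SD over the median of all compounds, cut at about 26% in these data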;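 note: 0% = nicotinamide-treated wells and 100% = cells grown without nicotinamide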
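Buffer or medium: CSMM-D glucose medium, restrictive; test system: modified budding yeast, DeaD strain; compound: single dose 10 µM compound, 0.25% DMSO; schedule: culture preincubation 4 h, compound exposure 48 h, both 30 °C; detection: optical density (absorbance) at 615 nm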
RAM network inh: inhibitors of the yeast RAM network. S. cerevisiae dse1pr::URA3 reporter, 5-FOA growth OD615, 2 d; analog-sensitive cbk1-as2 kinase mutant strain. inhibition, % at 50 µM. actives 1.8% (n = 190,000);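 active = inhibition above a set limit, 3 SD over mean compound inhibition, cut at about 8.4% in these data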;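 note: 0% = DMSO-only wells with no growth and 100% = 10 µM 1-NA-PP1 full growth; inhibition rescues growth on 5-FOA so higher OD means more RAM inhibition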
* marks the source's active call; other numbers are inactive results; x = not tested or not shown. A selection: hits, their analogues and other compounds. The true share with any hit is near 2.6%.

SMILES | Yeast growth inh | Yeast lifespan up | RAM network inh
CCCc1cc(-c2n[nH]c(C)c2-c2ccc(C(=O)OCC)o2)c(O)cc1O | -23.1 | -7.0 | 9.6*
Cc1cc(C)n(CC(O)CN2c3ccccc3Sc3ccccc32)n1 (stereo not drawn) | -49.9 | 11.1 | -0.5
CCN1CCN(c2ccc(S(=O)(=O)N(CC)CC)cc2[N+](=O)[O-])CC1 | -54.7 | 10.4 | 2.6
COc1ccc(C(=O)C(CN2CCCC2)c2ccccc2)cc1 (stereo not drawn) | -19.1 | 9.1 | 2.4
COc1ccc2c(c1)c1nc3ccccc3nc1n2Cc1ccc(OC)c(OC)c1 | -0.1 | -4.1 | 0.2
COc1ccc(C2CCCN2C(=S)Nc2cccc(Cl)c2C)cc1OC (stereo not drawn) | x | x | -0.5
Cc1ccc(N=C2SC(C(=O)Nc3ccc(OC(F)(F)F)cc3)C(N)=C2C(=O)Nc2c(C)cc(C)cc2C)cc1 (stereo not drawn) | -30.4 | 5.0 | 6.8
Cc1ccc(NC(=S)N(CCN2CCOCC2)Cc2cc3cc4c(cc3[nH]c2=O)OCO4)cc1 | x | x | 2.0
COc1ccc(CNC(=O)c2c(C)oc3c2C(=O)c2ccccc2C3=O)cc1 | 10.9 | 5.5 | 2.6
COc1ccccc1OCCCC(=O)Nc1ccc([N+](=O)[O-])cc1Br | x | x | 4.4
COc1ccc(N2C(=O)CC2(C#N)c2ccc(OCc3ccccc3)cc2)cc1 (stereo not drawn) | -23.3 | 5.5 | 10.7*
CCCc1cc(C(=O)Cc2ccc(C(=O)OCC)o2)c(O)cc1O | -11.6 | -9.1 | 4.1
O=c1c2[nH]c3ccccc3c2ncn1Cc1ccco1 | -17.0 | 71.9* | 4.0
COc1ccc(-c2nnc3sc(CCN4C(=O)c5ccccc5C4=O)nn23)cc1 | -6.0 | -3.4 | 9.4*
COc1ccc(S(=O)(=O)n2oc(=O)cc2-c2ccccc2)cc1 | 21.2 | 32.2 | 0.0
COc1ccc(-c2nc(-c3ccncc3)no2)cc1OC | -15.6 | -25.2 | 1.1
Cc1ccc(NC(=O)Cn2ccc([N+](=O)[O-])n2)cc1C | x | x | 2.3
Cc1cccc(C)c1N=Cc1c(O)n(-c2nccs2)c(=O)c2ccccc12 | -39.2 | 33.3* | 2.4
CCNC(=O)C12CCC(C)(c3nc4cc(C)c(C)cc4nc31)C2(C)C (stereo not drawn) | x | x | 1.0
CC1=C(C(=O)N(C)C)C(c2ccc(C)s2)NC(=S)N1 (stereo not drawn) | x | x | 2.4
CC(C)(C)C(=O)/C(=C\c1ccc([N+](=O)[O-])cc1)n1cncn1 | -27.5 | x | -1.5
CN(C)S(=O)(=O)c1ccc(C(=O)Nc2nc(-c3cc4ccccc4o3)cs2)cc1 | -56.5 | 28.0* | 3.3
CS(=O)(=O)c1ccc(C(=O)NCCN2C(=O)S/C(=C\c3cccnc3)C2=O)cc1[N+](=O)[O-] | x | x | 0.9
O=C(CN1C(=O)NC2(CCCCC2)C1=O)NCc1cccs1 | -29.0 | 0.5 | 2.3
COC(=O)c1cc2c(ccn2-c2ccc(F)cc2)n1Cc1ccc(OC(C)=O)cc1 | -19.7 | -6.5 | 7.0
SMILES | Yeast growth inh | Yeast lifespan up | RAM network inh
COCCCn1c(SCC(=O)c2ccccc2)nc2ccccc2c1=O | x | x | 5.9
O=C(NC(=S)Nc1ccccc1N1CCCCC1)c1ccco1 | -43.3 | -6.2 | 1.3
CCOc1ccc(-c2c(=O)n(OCc3ccc([N+](=O)[O-])cc3)c3ccccc3[n+]2[O-])cc1 | -24.0 | -1.8 | 2.2
CN1CCN(/N=C/c2nc(-c3ccccc3Cl)n3ccccc23)CC1 | -12.4 | -3.5 | 1.5
Cc1ccc(NC(=O)C(OC(=O)c2ccccc2Cl)c2ccccc2)cc1Cl (stereo not drawn) | -35.7 | 6.2 | 8.9*
COc1cccc(CNC(=O)CCC2CCCN(C(=O)C3CCOCC3)C2)c1 (stereo not drawn) | x | x | -0.1
CCCc1nn(C)c(C(=O)Nc2ccc3ccccc3c2)c1Cl | -28.1 | -0.3 | 10.9*
COc1ccc(Cn2c(-c3ccc(OC)cc3)nc3c(c(=O)c4ccccc4n3C)c2=O)cc1 | -26.8 | 9.3 | 5.7
Cc1cccc(Cn2c(C(=O)OC(C)C)cc3c2ccn3C)c1 | 7.0 | -3.7 | 11.2*
O=C(NC(=S)Nc1cccc(Cl)c1N1CCCCC1)c1ccco1 | -28.6 | 18.1 | 9.7*
O=C(Oc1c(Cl)cc(Cl)c2cccnc12)c1cccc([N+](=O)[O-])c1 | 99.8* | -11.8 | -0.6
COc1cccc(/C=C/C(=O)OCC(=O)Nc2ccc(Cl)c(S(=O)(=O)N(C)C)c2)c1 | x | x | 8.5*
COc1ccc(-c2csc(NC(=S)NC(=O)c3ccco3)n2)cc1 | x | x | 1.4
CCCSc1nc(C)c(-c2csc(C(C#N)=C3CCCC3)n2)cc1C#N | -31.8 | -21.1 | 8.9*
O=C(COC(=O)C1(c2ccc(F)cc2)CCCC1)Nc1ncc(C(F)(F)F)cc1Cl | -42.4 | 2.3 | 6.9
COc1ccc(N2CCN(c3oc(COc4ccccc4)nc3C#N)CC2)cc1 | -21.5 | -3.5 | 10.3*
CC(=O)NN1C(=O)c2ccccc2NC1c1ccoc1 (stereo not drawn) | x | x | 0.9
COc1ccc(-c2noc(N(C)CC(=O)Nc3cccc(C(F)(F)F)c3)n2)cc1 | -18.4 | 2.5 | 10.5*
Cn1c(O)c(N=NC(=O)c2cccc(S(=O)(=O)N3CCCCC3)c2)c2ccccc21 | -37.4 | 2.9 | 8.9*
COc1cc(C(=O)c2nccc3cc(OC)c(OC)cc23)c([N+](=O)[O-])cc1OC | x | x | 1.8
COc1ccc(C)cc1S(=O)(=O)NCCC1=CCCCC1 | -31.7 | 0.5 | 0.8
COc1cc(NC(=O)COC(=O)/C=C/c2ccccc2Cl)cc(OC)c1 | -22.2 | -0.3 | 10.0*
Cc1ccc(C(=O)COc2ccccc2N2C(=O)c3ccccc3C2=O)cc1 | -20.1 | 1.0 | 8.8*
CC(NC(=O)C(=O)NN=C1CCCC1)c1ccccc1 (stereo not drawn) | x | x | 0.8
Cc1ncc([N+](=O)[O-])n1CC(=O)NC1CCCCCC1 | x | x | 0.0
SMILES | Yeast growth inh | Yeast lifespan up | RAM network inh
COC(=O)c1ccc(-n2c(C)cc(C(=O)CSc3cccc[n+]3[O-])c2C)cc1 | x | x | 1.6
Cc1cc(C(=O)NCCc2ccc(S(N)(=O)=O)cc2)no1 | x | x | 3.0
COc1ccc(OCCC(=O)OCC(=O)NCCc2ccccc2)cc1 | x | x | 1.9
Clc1ccc(C2=Nn3c(nnc3-c3cc(-c4ccccc4)n[nH]3)SC2)cc1 | -71.5 | -16.5 | 9.1*
C=CCNC(=O)NC(=O)COC(=O)/C=C/c1cccc([N+](=O)[O-])c1 | x | x | 3.3
CCNc1nc(NC(C)(C)C)nc(N2CCCCC2)n1 | x | x | 0.0
O=C(On1c(-c2ccccc2)nc2ccccc2c1=O)c1ccco1 | -28.4 | -35.0 | -0.8
Cc1cc(C(=O)OC(C(=O)Nc2ccc(C)c(Cl)c2)c2ccccc2)c(C)o1 (stereo not drawn) | 2.4 | 1.1 | 4.9
CC(C)Oc1ccc(Cc2cnc(=S)[nH]c2N)cc1 | x | x | 1.4
CCOc1cc(/C=N/NC(=O)c2cccnc2)ccc1OCC(=O)N(C)C | x | x | -0.4
CN(C)S(=O)(=O)c1cc(C(=O)NCCCn2ccc3ccccc32)ccc1Cl | -52.8 | 8.4 | 9.3*
c1ccc(C2=Nn3c(nnc3-c3cc(-c4ccccc4)n[nH]3)SC2)cc1 | -3.9 | -4.5 | 8.6*
CC(=O)N1CCN(c2ccccc2NC(=O)COc2ccccc2C)CC1 | x | x | 2.2
CCC(C(=O)NC1CCCC1)N(C(=O)Cn1nnc(-c2ccc(C)o2)n1)c1cnc2ccccc2c1 (stereo not drawn) | -22.2 | -4.5 | 5.9
CC1(C)CC(=O)C(N=Nc2ccc(OC(F)F)cc2)=C(O)C1 | x | x | 0.8
CCCCC(=O)Nc1cccc(NC(=S)NC(=O)Cc2ccccc2)c1 | -36.6 | 3.2 | 8.1
COc1ncccc1-c1nnn(-c2ccc(C)cc2)n1 | x | x | -1.2
